A selection: hits, their analogues and other compounds. The true share with any hit is near 3.8%.
FN deposit inh = inhibitors of fibronectin matrix deposition, primary screen, AH1F cells, Alexa488-fibronectin fluorescence, plate reader; AH1F fibroblasts, overnight; 350,000 compounds, 0.086% hits; inhibition, % at 12.6 µM;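 active = mean inhibition across replicates of 30% or more, regardless of how many single replicates reach that level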;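 note: positive control wells lacked labelled fibronectin entirely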
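Material: AH1F fibroblast monolayer depositing Alexa488-labelled fibronectin into matrix | Input: 10000 AH1F cells/well | Medium: DMEM plus 2% serum, read in PBS | Reagent: Alexa488-fibronectin, 24 nM final in well | Compound dosing: One dose per compound, pinned | Schedule: 1 h adhesion, overnight exposure | Measured by: Fluorescence at 485 nm excitation, 525 nm emission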
ARNT-TACC3 inh = disruptors of ARNT/TACC3 protein interaction, primary screen, biochemical, AlphaScreen, single concentration. Transforming acidic coiled-coil-containing protein 3 (Homo sapiens), Q9Y6A5. AlphaScreen His-ARNT PAS-B/GST-TACC3 binding, luminescence; TACC3 fragment carries E629A point mutation. inhibition, % at 9.99 µM. 390,000 compounds, 0.66% hits;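 active = mean inhibition of replicates at least 50% and at least half of replicates each reaching 50%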;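 note: 0% = complete ARNT plus TACC3 wells and 100% = ARNT alone without TACC3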
XiGFP reactiv = activators of inactive X chromosome reactivation, primary screen, imaging, XiGFP fibroblasts, GFP high-content imaging, set 2. XiGFP mouse fibroblasts, % GFP-positive cells imaging, 3 d; cells co-treated with 5-aza-dC sensitizer; scaled so ellipticine positive control = 100%. activation, % at 7.58 µM. 360,000 compounds, 0.055% hits. AID 743238, 2013;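 active = mean normalized replicate activation at least 10% and every replicate at or above 10%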;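 note: 0% = median of on-plate neutral control wells and 100% = ellipticine 6 µM median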
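System: SV40-immortalized XiGFP fibroblast cells, line 68-5-11 / Incubation: 3-day compound exposure, then 15 min fixation at room temperature / Compound: single concentration per compound, delivered by pin transfer / Buffer or medium: DMEM plus 5-aza-dC sensitizer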
DENV2 CPE rescue = inhibitors of DENV2 cytopathic effect, primary screen, cell-based, plate reader, single concentration | 350,000 compounds, 1.7% hits | CPE inhibition, % at 9.99 µM | DENV2-infected cells, cytopathic effect rescue; in the data active = CPE inhibition above about 20%, passing the limit was not always enough; tested in BHK-21 cells;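 note: 0% = median of neutral control wells and 100% = median of positive control wells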
FGF22 binding = binders of human FGF22 protein, primary screen, FGF22 synaptogenesis inhibitor project, biophysical, thermal shift, single point. activity (Tm shift, normalised), % at 9.99 µM. Fibroblast growth factor 22 (Homo sapiens), Q9HCT0. AID 651658, 2012. recombinant FGF22 thermal shift, SYPRO orange fluorescence; percent of sucrose octasulfate shift, DMSO zero. 340,000 compounds, 1.5% hits;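 active = mean Tm shift, scaled 0 neutral to 100 positive control, at about 1.3% or above, every replicate too, limit read from the data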
Target sequence (Q9HCT0 whole entry, looked up): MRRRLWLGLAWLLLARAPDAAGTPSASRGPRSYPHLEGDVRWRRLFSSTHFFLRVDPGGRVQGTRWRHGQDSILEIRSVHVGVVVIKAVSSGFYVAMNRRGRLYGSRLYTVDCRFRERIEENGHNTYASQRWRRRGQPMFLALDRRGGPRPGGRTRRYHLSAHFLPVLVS
SIRT5 inh = SIRT5 desuccinylase inhibitors, primary screen, biochemical, fluorescence imaging, single point, set 5; Purified SirT5, succinyl-peptide AMC, trypsin-coupled fluorescence; NAD-dependent protein deacylase sirtuin-5, mitochondrial (Homo sapiens), Q9NXA8; AID 652115, 2013; 330,000 compounds, 1.1% hits; inhibition, % at 15 µM; in the data active = inhibition above about 15%
Target sequence (Q9NXA8 whole entry, looked up): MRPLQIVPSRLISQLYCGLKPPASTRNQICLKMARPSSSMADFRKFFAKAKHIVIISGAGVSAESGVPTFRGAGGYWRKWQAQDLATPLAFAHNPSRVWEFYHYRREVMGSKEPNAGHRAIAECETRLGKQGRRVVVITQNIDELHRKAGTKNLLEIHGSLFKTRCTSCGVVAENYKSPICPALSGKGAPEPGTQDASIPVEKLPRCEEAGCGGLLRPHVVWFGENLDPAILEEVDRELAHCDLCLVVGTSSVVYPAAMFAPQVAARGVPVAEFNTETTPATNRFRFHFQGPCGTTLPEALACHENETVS
An asterisk follows results filed as active; ? = inconclusive; . = not tested or not shown.

SMILES	FN deposit inh	ARNT-TACC3 inh	XiGFP reactiv	DENV2 CPE rescue	FGF22 binding	SIRT5 inh
O=C(C[C@@H]1CC[C@H](NC(=O)C2CC2)[C@H](CO)O1)NC1CCC1	-4.3	3.6	1.0	7.0	-0.1	0.5
COc1ccc(CCNc2nc(-c3ccncc3)cs2)cc1OC	7.1	4.3	0.1	-2.7	-0.2	-1.1
Cc1cccn2c(=O)c(C=O)c(Sc3ncccn3)nc12	-2.5	8.1	0.0	1.6	43.3*	-0.8
CC(C)N(Cc1cnn(C)c1)C(=O)c1ccc(OC2CCN(Cc3ccccn3)CC2)cc1	2.4	5.9	-0.1	0.5	0.1	16.8*
Cc1ccc(S(=O)(=O)N(C)C[C@H]2OCc3cnnn3CCCC(=O)N([C@@H](C)CO)C[C@@H]2C)cc1	-6.5	-1.0	0.1	?	0.3	6.2
Cc1noc(C)c1NC(=O)N(C)C[C@@H]1Oc2ncc(C#CC(C)C)cc2C(=O)N([C@H](C)CO)C[C@H]1C	3.4	-4.6	-0.6	13.0	-0.4	-14.8
CNC(=O)C[C@@H]1CC[C@H]2[C@H](COc3ccc(NC(=O)c4ccccc4Cl)cc3C(=O)N2C)O1	-11.3	4.3	0.2	-0.3	0.1	5.9
O=C([C@@H]1[C@@H](CO)[C@@H]2Cn3c(cccc3=O)[C@H]1N2C(=O)CC1CC1)N1CCCCC1	.	-0.8	0.2	148.4*	0.1	10.4
CC(C)NC(=O)N1CCCCN2[C@@H](CO)[C@@H](c3ccc(Br)cc3)[C@@H]2C1	.	2.7	0.0	68.2*	0.2	-2.1
O=[N+]([O-])c1ccc(/C=N/NC(=S)Nc2ccc(Cl)cc2Cl)s1	-14.7	14.8	12.8*	6.3	0.0	-3.9
CCOc1cc(/C=C2\SC(=N)N(c3nonc3N)C2=O)ccc1OCCN1CCOCC1	9.1	-5.1	0.0	-2.3	1.5*	-1.2
CO[C@H]1CN(C)C(=O)c2ccc(NS(=O)(=O)CC(F)(F)F)cc2OC[C@H](C)N(C)C[C@@H]1C	14.1	.	0.0	-3.9	-0.1	24.8*
O=C(COC(=O)c1cccnc1Cl)c1ccc(F)cc1	8.6	0.5	-0.2	5.4	42.9*	-2.0
Cc1cccc(S(=O)(=O)N2[C@@H]3Cn4c(cccc4=O)[C@H]2[C@@H](C(=O)N(C)C)[C@@H]3CO)c1	-4.3	.	0.1	.	.	.
CO[C@H]1CN(C)C(=O)c2ccc(NC(=O)Nc3c(C)noc3C)cc2OC[C@H](C)NC[C@@H]1C	-8.9	.	0.2	?	0.0	4.0
Cc1ccc(S(=O)(=O)N2CCN(C(=O)c3ccccn3)CC2)cc1	-6.3	-8.8	0.0	0.2	43.1*	-3.2
Cc1ccc(S(=O)(=O)NCC(=O)NCC(=O)OCC(=O)NC(=O)NC(C)(C)C)cc1C	3.1	-4.3	0.0	-0.6	43.0*	-2.6
COCCNC(=O)c1ccc(-c2cn[nH]c2)c2ccoc12	22.8	.	0.0	-6.8	-0.2	-3.9
O=S(=O)(c1ccc(N2CCN(S(=O)(=O)c3ccccc3)CC2)nc1)N1CCCC1	4.9	0.4	0.0	1.0	43.1*	-6.3
CCc1nc(SCC(=O)Nc2nnc(CC(C)C)s2)n[nH]1	-5.9	-6.6	0.1	-2.7	0.1	-2.8
COC(=O)CSc1nccc(C)n1	9.8	-0.7	0.0	4.6	43.6*	1.7

Source: PubChem (Broad Institute)
